# Compound activity deposited in PubChem BioAssay by Columbia University Molecular Screening Center.
# INS promoter act – TRM-6 insulin promoter activation; TRM-6 cells, insulin promoter eGFP reporter, imaging; plate-scaled: unstimulated 0, stimulated control 100; 0.81% of 130,000 active; activation, % at 2 µM; AID 1296;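 active = activation at 2 µM above a set limit, confirmed on inspection of the cell images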;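 also: share of cells whose green reporter signal exceeds an intensity cutoff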
#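 material = TRM-6 human fetal islet cells, insulin promoter–eGFP reporter | input = 1,000 TRM-6 cells seeded per well | benchmarks = stimulated versus unstimulated wells as plate controls | measured by = automated fluorescence imaging of paraformaldehyde-fixed, Hoechst-counterstained cells, green channel | schedule = compound exposure 48 h, 37 °C | reagent = tamoxifen at 0.75 µM added at seeding for reporter induction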
# Starred values were filed as active, the others as inactive; [ ] = dose if it differs, or a comment. The full list was thinned out, with hits kept by preference.
SMILES,INS promoter act
CC(=Nc1c(C)n(C)n(-c2ccccc2)c1=O)c1c(O)n(Cc2ccccc2)c(=O)[nH]c1=O,0
Cc1nc2c(c(C)nn2-c2ccccc2)c(C)c1CCC(=O)N1CCC2(CC1)OCCO2,-8
Cc1c(N=Cc2c(O)n(CCc3ccc(F)cc3)c(=O)[nH]c2=O)c(=O)n(-c2ccccc2)n1C,400*
CCOc1cccc(CNC2CN3CCC2CC3)c1 (stereo unspecified),-7
COc1ccccc1Cn1c(SCC(=O)C(C)(C)C)nc2cc(C(=O)N3CCC4(CC3)OCCO4)ccc2c1=O,0
CSc1nnc(C2CCNCC2)n1C,-7
CCCCC(C)C(OC(=O)CC(CC(=O)O)C(=O)O)C(CC(C)CC(O)CCCCC(O)CC(O)C(C)N)OC(=O)CC(CC(=O)O)C(=O)O (stereo unspecified),-9
CN1CSC(=S)N(C)C1,-68
CN(C)CCCN=Cc1c(O)n(CCc2ccccc2)c(=O)[nH]c1=O,-7
COP(=O)(OC)C(NC(=O)C(C)(C)C)=C(Cl)Cl,7
O=c1c2ccccc2nc(-c2ccccc2)n1-n1cccc1,6
O=C(COc1ccc(Cl)cc1)N1CCN(C/C=C/c2ccccc2)CC1,-6
O=C(c1cc(-c2ccccc2)on1)N1CCC2(CC1)OCCO2,0
Cc1c(C=O)c2ccccc2n1Cc1cccc(F)c1,-8
O=C(CCCOc1ccc(Cl)cc1Cl)N1CCC2(CC1)OCCO2,171
CCSc1cc(C2C(C#N)=C(N)Oc3n[nH]c(C)c32)c(C)o1 (stereo unspecified),-6
C(#CCN1CCOCC1)COCC#Cc1ccccc1,79*
Nc1ccc(Cl)cc1C(=O)c1ccccc1Cl,433*
CC1CCC/C=C/C2CC(O)CC2C(O)/C=C/C(=O)O1 (stereo unspecified),228*
CN(C(=O)Oc1ccc(C(=O)c2ccc(Cl)cc2)cc1)c1ccccc1,3
Cc1ccccc1N1C(=O)CC(=O)N(c2ccccc2C)C1=O,-8
N#Cc1cc2c(nc1SCC(=O)Nc1cc(Cl)ccc1Cl)C1CCN2CC1,134
CN1C(=O)N(C)C(=O)C2(Cc3c(ccc4ccccc34)N(C)C2)C1=O,129*
Cc1nn(Cc2ccccc2)c(C)c1C(=O)OCC(=O)Nc1ccccc1SCC#N,118
CCOC(=O)C(NC(C)=O)C(OC(C)=O)c1cccc(N(CCCl)CCCl)c1 (stereo unspecified),332
SMILES,INS promoter act
CC(=O)OC1C2CCCC1C(N1CCCC1)CC2 (stereo unspecified),-3
CC12CN3CN(C1)CC(c1ccccc1)(C3)C2=O,29
COCCNCCOc1ccc(C(C)(C)c2ccccc2)cc1,108
COc1ccc(C(=O)C(C)(C)NO)cc1,469*
Cc1ccc(S(=O)(=O)CC(C)(O)C(=O)Nc2cccc(C(F)(F)F)c2)cc1 (stereo unspecified),212*
CN1CCN(c2ncnc(Cl)c2N)CC1,7
C(=NC12CN3CN(CN(C3)C1)C2)c1cccs1,-3
Cc1ccc(Cl)cc1-n1c(O)c(C=NCCCN2CCOCC2)c(=O)[nH]c1=O,-8
O=C1NC(=O)N(c2ccc(Cl)cc2)C(=O)/C1=C\c1ccc(Sc2nc3ccccc3[nH]2)o1,7
Cc1ccc(C(=O)Nc2ccc(Cl)cc2C(=O)c2ccccc2)cc1,113
c1ccc2[nH]c(CCNC3CCCCC3)nc2c1,3
C=CCn1c(=O)c(C=Nc2cccnc2Cl)c(O)n(CCCC)c1=O,7
Cc1cc(C(=O)N2CCC3(CC2)OCCO3)cs1,-4
Brc1ccc(C2N3CCCN23)cc1 (stereo unspecified),508*
CC(C)(C)NC(=S)N1CCn2cccc2C1c1cccnc1 (stereo unspecified),0
COc1cc(OC)c2c(c1)OCC1CON(C)C21 (stereo unspecified),-8
OC(COCc1ccc(Cl)cc1)CN1CC=C(c2ccccc2)CC1 (stereo unspecified),9
CCN1/C(=C\C=C\C2=[N+](CC)c3ccccc3C2(C)C)C(C)(C)c2ccccc21,257*[toxic and fluoresces]
Cc1ccc2c(c1)N(CCC(=O)N1CCC3(CC1)OCCO3)C(=O)CO2,8
Cc1sc2nc(COC(=O)Cc3ccccc3)[nH]c(=O)c2c1C,-8
